Activity calls are given as the source filed them.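 Rule for the calls: active = compounds whose fitted half-maximal concentration for reducing fibroblast viability is 100 µM or lower; inactive = the rest.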
Assays:
[1] = test system: LL 47 lung fibroblast viability, ATP luminescence; experiment: LL 47 lung fibroblast growth inhibition, concentration-response, selectivity test for endothelial growth inhibitor program, cellular, luminescent ATP readout (AID 821);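 note: cells exposed to compound for 72 h at 37 °C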;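 for viability: 100% = median of untreated cell-only wells and 0% = no luminescence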
In short: (§1)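 Assay system: LL 47 human lung fibroblasts; Compound: dose series 0.039–20 µM final, 0.2% DMSO; Schedule: 72 h compound treatment at 37 °C after overnight attachment; Technique: CellTiter-Glo luminescence; Evaluation: percent viability relative to untreated wells, EC50 via 4-parameter fit.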

[2] = as above; details: LL 47 lung fibroblast viability, ATP luminescence; at 20 µM (top of the series)
In short: as §1

Compound	EC50 [1]	viability [2]
Cc1ccc2[nH]c3c(c2c1)CCCC3=O	> 10 µM (inactive)	–
COc1cccc(C(=O)Oc2c(CN3CCOCC3)cc(Cl)c3cccnc23)c1	5.95 µM	–
Cc1cc(NC(c2cccnc2)c2ccc3cccnc3c2O)no1 (stereo not given)	2.93 µM	–
CCN(CC)CCn1c2ccccc2c2cnc(N)c(C#N)c21	9.65 µM	–
CCCCOc1ccc(C(=O)C(CN2CCOCC2)c2ccccc2)cc1 (stereo not given)	6.5 µM	–
Oc1ccccc1NCC(O)Cn1ccc2ccccc21 (stereo not given)	–	98.6% (inactive)
Cc1cccc(C)c1OCC(=O)N=Nc1c(O)[nH]c2ccc(Br)cc12	–	104% (inactive)
Cc1cc(C)cc(OC(=O)CS(=O)c2ccc(C(F)(F)F)cc2[N+](=O)[O-])c1 (stereo not given)	–	98.3% (inactive)
Brc1cccc(-c2nnc3sc(CNC4CCCC4)cn23)c1	–	96.9% (inactive)
CC(C(=O)N1CCOCC1)N1C(=O)c2ccccc2C1=O (stereo not given)	–	117% (inactive)
COc1ccc(-c2cc(C(=O)Nc3cc(C)n(Cc4ccc(Cl)cc4)n3)no2)cc1OC	–	102% (inactive)
CC1=C(C)CS(=O)N(S(=O)(=O)c2ccc(Cl)cc2)C1 (stereo not given)	–	106% (inactive)
O=C(CSc1nnc(-c2cc(-c3cccs3)nc3ccccc23)o1)NC1CCCCC1	–	98.4% (inactive)
N#CCc1nc2c3c4c(sc3ncn2n1)CCCC4	–	102% (inactive)
COc1cccc(C(=O)CSc2nnc(-c3cc(OC)cc(OC)c3)o2)c1	–	91.3% (inactive)
O=C(COc1nc2ccccc2nc1N1CCOCC1)N1CCc2ccccc21	–	95.5% (inactive)
COc1ccc(Cl)c(N2CCN(CCCNC(=O)Nc3ccc(C)cc3)CC2)c1	–	84.9% (inactive)
Cc1nn(-c2ccc(Cl)cc2)c2sc(C(=O)N3CCN(c4ccccn4)CC3)cc12	–	91.4% (inactive)
O=C(CC1SCCNC1=O)Nc1cc(Cl)cc(Cl)c1 (stereo not given)	–	100% (inactive)
CCC(C)NC(=O)c1c(N)n(/N=C/c2ccccn2)c2nc3ccccc3nc12 (stereo not given)	–	116% (inactive)
O=C(NCCC1=CCCCC1)C1CCN(Cc2cnn(-c3ccccc3)c2-n2cccc2)CC1	–	92.5% (inactive)
Cc1ccc(Cn2c(SCC(=O)Nc3cc(C)on3)nc3ccccc3c2=O)cc1	–	80.1% (inactive)
CCOc1ccc(NS(=O)(=O)c2ccc(OCC(=O)NCCCOC)cc2)cc1	–	93.1% (inactive)
Cc1c(CN(C)C(=O)c2sc3cc(Cl)ccc3c2Cl)cnn1C	–	94.6% (inactive)

Compound	EC50 [1]	viability [2]
CCOc1cc(/C=C\c2[nH]c(=O)[nH]c(=O)c2[N+](=O)[O-])ccc1OC(C)CC (stereo not given)	–	90.9% (inactive)
O=C(CCN1CCN(Cc2ccccc2)CC1)Nc1ccc(OCc2ccccc2)cc1	–	97.3% (inactive)
Cc1cc2nc(C3CCN(CC4COc5ccccc5O4)CC3)[nH]c2cc1C (stereo not given)	–	88.5% (inactive)
CCOc1ccc(OCc2ccc(C(=O)NCC3CCCO3)o2)cc1 (stereo not given)	–	109% (inactive)
CCCCc1ccc(Nc2nc(CCC)cc(=O)[nH]2)cc1	–	91% (inactive)
Cc1ccc(S(=O)(=O)c2c(C)nn(C(C)(C)C)c2OC(=O)c2cccs2)cc1	–	104% (inactive)
CCCCCn1c(CN2CCN(c3cc(Cl)ccc3C)CC2)nc2c1c(=O)[nH]c(=O)n2C	–	81.2% (inactive)
CCCCCCn1c(C)nc2c(c1=O)c1nc3ccccc3nc1n2/N=C/c1ccco1	–	111% (inactive)
O=C(Nc1ccc2nn(-c3ccccc3)nc2c1)c1ccc2c(c1)OCCO2	–	105% (inactive)
COc1ccccc1N1CCN(CC(=O)c2c(C)[nH]c3cc(C)ccc23)CC1	–	86.8% (inactive)
COc1ccccc1-c1cc(C(=O)Nc2cc(C)n(Cc3ccc(Cl)cc3)n2)no1	–	86% (inactive)
C=C(C)COc1ccc(-c2n[nH]c(C)c2Oc2ccccc2OC)c(O)c1	–	94.7% (inactive)
COc1cc(-c2nnc(COc3ccc4cc(Br)ccc4c3)o2)cc(OC)c1OC	–	127% (inactive)
O=C(Nc1ccc(OC(F)F)c(Cl)c1)Nc1ccc2c(c1)OCO2	–	109% (inactive)
CCCCOc1ccc(C(=O)OC2CC(C)N(C)CC2C)cc1 (stereo not given)	–	96.4% (inactive)
CCCn1c(Nc2nc3ccccc3n2C)nc2ccccc21	–	102% (inactive)
CC1CCCN(c2oc(-c3cccc4ccccc34)nc2C#N)C1 (stereo not given)	–	99.6% (inactive)
Cn1c(-c2ccc3ccccc3n2)nc2cnccc21	–	93.4% (inactive)
CCn1c(Cc2ccc(OC)cc2)nnc1SCC(=O)Nc1cccc(C(=O)OC)c1	–	96.9% (inactive)
COc1ccc(CCNC(=O)c2ccc3c(=O)n(Cc4ccco4)c(=S)[nH]c3c2)cc1OC	–	112% (inactive)
Nc1nc2ccccc2n1/N=C/c1ccc(-c2ccccc2)o1	–	111% (inactive)
COc1cc(N=c2ssnc2Cl)c(OC)cc1Cl	–	88.6% (inactive)
COc1ccc2cc3cc(C(=O)Nc4ccc5c(c4)OCO5)oc3nc2c1	–	88.3% (inactive)
CNC(=O)Cn1c(=O)n(C)c2ccccc21	–	107% (inactive)

Compound	EC50 [1]	viability [2]
COc1ccc2[nH]cc(C(=O)CN3CCN(C(=O)c4ccco4)CC3)c2c1	–	108% (inactive)
O=C(Nc1ccc2c(c1)CCC2)c1cnn2c1NC(c1ccco1)CC2C(F)(F)F (stereo not given)	–	83.8% (inactive)
Cc1cc(C)c2oc(-c3cccc(NC(=O)c4ccc(F)cc4)c3)nc2c1	–	104% (inactive)
COc1ccc(-c2noc(-c3ccc(Br)o3)n2)cc1OC	–	116% (inactive)
Cc1nc2sccn2c(=O)c1CCN1CCC(=C(c2ccc(F)cc2)c2ccc(F)cc2)CC1	–	91.4% (inactive)
CCCCCCOC(=O)C(C#N)c1nc2ccccc2nc1N1CCN(C)CC1 (stereo not given)	–	90.4% (inactive)
O=C1CCn2nc(-c3ccc(Cl)cc3)cc2N1	–	104% (inactive)
CC1=C(C(=O)OC2CCCCCCC2)C(c2cc3c(cc2Br)OCO3)CC(=O)N1 (stereo not given)	–	82.2% (inactive)
COC(=O)c1ccc2c(=O)n(Cc3ccco3)c(SCC(=O)Nc3ccccc3Cl)nc2c1	–	104% (inactive)
Cc1ccccc1-c1nc(CN2CCC(C(=O)NCCC3=CCCCC3)CC2)c(C)o1	–	87.6% (inactive)
COc1cccc2c(C)nc(Nc3nc(CSc4nnc(C)s4)cc(=O)[nH]3)nc12	–	117% (inactive)
CN1CCN(C(=O)c2ccc(COc3ccc(Cl)cc3Cl)cc2)CC1	–	103% (inactive)
CC1=C(C)CS(=O)N(S(=O)(=O)c2ccccc2)C1 (stereo not given)	–	86.9% (inactive)
CCCCn1c(SCC(=O)Nc2cc(NC(=O)c3ccco3)ccc2C)nc2ccccc2c1=O	–	99.3% (inactive)
Cc1ccc(S(=O)(=O)c2c(C)nn(C(C)(C)C)c2OC(=O)c2ccc(Br)o2)cc1	–	103% (inactive)
CCOc1ccc(-c2nn3c(-c4ccccc4)nnc3s2)cc1	–	113% (inactive)
CCOC(=O)N1CCN(C(=O)c2nn(-c3ccc(C)cc3)c(=O)c3c2c2ccccc2n3C)CC1	–	100% (inactive)
CCCc1cc(C(=O)Cc2ccc(F)cc2)c(O)cc1O	–	96.5% (inactive)
Cc1ccc(C(C#N)c2ccc(C(=O)c3ccc(F)cc3)cc2)cc1 (stereo not given)	–	97.1% (inactive)
COC(=O)c1c(C)n(-c2ccc(OC)cc2)c2ccc(O)cc12	–	87.7% (inactive)
CCOc1ccc2nc(NC(=O)CSc3nc4c(c(=O)n(C)c(=O)n4C)n3C(C)C)sc2c1	–	102% (inactive)
Nc1c(C(=O)Nc2ccc3c(c2)OCCO3)nnn1CCc1ccccc1	–	82.1% (inactive)
COc1cc(NC(=O)Nc2ccccc2)c(OC)cc1NC(=O)CN1CCCCC1	–	82.8% (inactive)
CCc1ccc2[nH]c(=O)c(CN(Cc3ccccc3)C(=O)Nc3ccccc3OC)cc2c1	–	88.9% (inactive)

Compound	EC50 [1]	viability [2]
CCOc1cc(C(=O)CSc2nnc(CNc3ccc(Cl)cc3)o2)ccc1NC(=O)CC	–	96% (inactive)
Cc1cccc(NC(=O)c2sc3nc4c(c(-c5cccs5)c3c2N)CN(C)CC4)c1	–	86.7% (inactive)
Cc1nc(C)c(-c2csc(Nc3cccnc3)n2)s1	–	87.8% (inactive)
Cc1nn(CC(=O)Nc2ccc3c(c2)oc2ccccc23)c(=O)c2ccccc12	–	105% (inactive)
c1ccc(CSc2nnc(-c3c[nH]c4ccccc34)o2)cc1	–	102% (inactive)
CC(C)(C)c1ccc(-c2nnc(SCC(=O)O)n2N)cc1	–	103% (inactive)
CCCCC(=O)O[C@H]1CC[C@H]2[C@@H]3CCc4cc(O)ccc4[C@H]3CC[C@]12C	–	84% (inactive)
COc1ccccc1N1CCN(C(=O)c2ccc(Br)s2)CC1	–	103% (inactive)
c1ccc(-c2nccc(-c3ccc(-n4cnc5ccccc54)cc3)n2)cc1	–	115% (inactive)
CSc1nnc2n(-c3ccc(C)cc3)c(=O)c3c4c(sc3n12)COC(C(C)C)C4 (stereo not given)	–	109% (inactive)
O=C(CCC1COc2ccccc2O1)Nc1ccc(Cl)cn1 (stereo not given)	–	95.5% (inactive)
CCOC(=O)c1cc2c(N)c(C(=O)c3cc(C#N)c(SC)nc3C)sc2nc1C	–	101% (inactive)
CN1CCN(c2ccccc2NC(=O)c2ccc(-c3ccc(Cl)cc3Cl)o2)CC1	–	88.2% (inactive)
Cc1ccccc1NC(=O)CSC(N)=O	–	110% (inactive)
CCN(CC(O)Cn1c2ccccc2c2ccccc21)S(=O)(=O)c1ccc(C)cc1 (stereo not given)	–	96.4% (inactive)
COc1ccc2cc3cc(C(=O)Nc4ccc5c(c4)OCCO5)oc3nc2c1	–	98.4% (inactive)
O=C1CCCc2c1[nH]c1ccc(Br)cc21	–	107% (inactive)
Cc1ccccc1-n1ncc2c([N+](=O)[O-])cc([N+](=O)[O-])cc21	–	90.7% (inactive)
Cc1ccc2[nH]c3c(N4CCN(Cc5ccccc5)CC4)ncnc3c2c1	–	88.2% (inactive)
O=C1c2[nH]nc(-c3ccccc3O)c2C(c2cccc(Cl)c2)N1Cc1ccco1 (stereo not given)	–	98.4% (inactive)
CCOC(=O)CNC(=O)C(=O)c1c(O)[nH]c2ccccc12	–	96.6% (inactive)
O=C(Nc1cccc(-c2nnc(-c3ccccc3)o2)c1)c1ccc(Br)o1	–	118% (inactive)
NC(=O)Cc1c[nH]c2cccc(O)c12	–	111% (inactive)

— PubChem BioAssay AID821 (SRMLSC, 2007)
